In PubChem BioAssay:
Results filed as inconclusive are left out. Calls of active or inactive are those of the source.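 How the source made its calls, unless noted: active means cell viability at or below a set limit in both duplicate runs, the limit being the all-compound median minus 4 SD (cut at about 23% in these data, passing the limit was not always enough); inconclusive means no clear call, values can overlap the other calls; inactive means the rest.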

Key:
[1] = OD615 S. cerevisiae growth inhibition, permissive medium, pilot counter-assay, permissive growth control for S. cerevisiae lifespan shortening project (AID 705;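 active means growth inhibition above 25% in both replicates, a cutoff set 3 SD above the mean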); details: OD615, 24 h, at 10 µM, hits give high values
Procedure, shortened: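 Timing: 24 h exposure, 30 °C / Material: Saccharomyces cerevisiae strain carrying genetically modified DeaD replicative-lifespan system / Signal: OD at 615 nm / Compound: 10 µM single dose, 0.25% DMSO / Medium: SC raffinose/galactose permissive medium / Evaluation: reduction in yeast growth (OD615)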

[2] = Restrictive medium S. cerevisiae growth inhibition, OD615, pilot screen of yeast lifespan reduction project, restrictive growth control (AID 706;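 active means growth inhibition above a set limit, 3 SD over mean compound inhibition, in both replicates, cut at about 43% in these data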;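 further: modified DeaD lifespan yeast strain shifted to restrictive glucose medium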); details: OD615, 48 h, at 10 µM, hits give high values
Procedure, shortened: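 System: Engineered S. cerevisiae DeaD strain | Detection: OD615 | Buffer or medium: CSMM-D glucose medium | Doses: 10 µM compound, 0.25% DMSO | Timing: 4 h pre-growth plus 48 h compound exposure, 30 °C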

[3] = viability gain of MRP-1-high H69AR cells under doxorubicin, pilot screen, MRP-1 activator project, CellTiter-Glo, duplicate (AID 807;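 active means viability increase at or above a cutoff of the median across tested compounds plus 3 SD, cut at about 8.5% in these data, passing the limit was not always enough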;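 further: compound pretreatment 18-22 h then 72 h combined with doxorubicin; 0% = doxorubicin alone and 100% = vehicle without doxorubicin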); details: H69AR viability with doxorubicin, CellTiter-Glo luminescence; at 10 µM; hits give high values
[4] = growth suppression of beta-catenin knockout HCT116, pilot screen, human colon tumor cells (AID 823); details: CellTiter-Glo, 60 h, at 10 µM, hits give low values;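 further: 0% = wells killed by 20 µM Hyamine and 100% = untreated DMSO cell wells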
[5] = growth suppression of PTEN-deleted HCT116, pilot screen, cell-based, HCT116 clonal line, CellTiter-Glo (AID 824;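 active means viability at or below 27.92% in each of two runs, the all-compound median minus 4 SD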;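 further: 0% = 20 µM Hyamine control and 100% = vehicle cell control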); details: 60 h, at 10 µM, hits give low values
[6] = inhibitors of the yeast RAM network, pilot screen, dse1pr::URA3 reporter, 5-FOA selection (AID 869;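 active means inhibition over a set limit, the all-compound mean plus 3 SD, in both replicate runs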;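 further: 0% = DMSO wells with no growth and 100% = 10 µM 1-NA-PP1 with full growth; RAM network block rescues cells from 5-FOA so hits raise OD615 growth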); details: S. cerevisiae dse1pr::URA3 5-FOA growth, OD615, 2 d; at 10 µM; hits give high values; strain carries analog-sensitive mutant Cbk1 kinase
[7] = RAM signaling pathway blockade in yeast – S. cerevisiae, Pdr1DBD-CYC8 efflux-inhibited sensitized strain, primary screen (AID 1298;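 active means RAM network inhibition above 8.4% in each of two replicates, 3 SD over the compound average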;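 further: 0% = DMSO untreated cells without growth and 100% = 10 µM 1-NA-PP1 full growth; higher means more yeast growth rescued from 5-FOA killing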); details: S. cerevisiae cbk1-as DSE1-URA3 strain, 5-FOA growth OD615, 2 d; at 50 µM; hits give high values

O=C(Nc1cccc2c1CCCC2)c1ccc(Br)o1
inactive: growth inhibition [1] -11.8% | growth inhibition [2] 6.87% | viability increase [3] -1.15% | viability [4] 79.6% | viability [5] 68% | inhibition [6] 2.19% | RAM network inhibition [7] 9.1%

O=C(NC(C(=O)c1ccccc1)N1CCCCC1)c1ccccc1 (stereo unspecified)
inactive: growth inhibition [1] -8.09% | growth inhibition [2] -3.47% | viability increase [3] -2.31% | viability [4] 91.2% | viability [5] 98% | inhibition [6] -0.65% | RAM network inhibition [7] 1.67%

COCCOC(=O)C1=C(C)NC2=C(C(=O)CC(C)(C)C2)C1c1ccc2c(c1)OCO2 (stereo unspecified)
inactive: growth inhibition [1] -5.88% | growth inhibition [2] -4.59% | viability increase [3] -1.42% | viability [4] 92.9% | viability [5] 87.4% | inhibition [6] 0.175% | RAM network inhibition [7] 2.6%

Cc1cnn(C(=O)c2ccccc2Br)c1
inactive: growth inhibition [1] 3.79% | growth inhibition [2] -3.8% | viability increase [3] -1.43% | viability [4] 109% | viability [5] 103% | inhibition [6] -0.355% | RAM network inhibition [7] 1.6%

O=C(CCCCCN1C(=O)C2C3C=CC(C3)C2C1=O)Nc1nccs1 (stereo unspecified)
inactive: growth inhibition [1] -3.44% | growth inhibition [2] -2.41% | viability increase [3] -1.31% | viability [4] 100% | viability [5] 91.5% | inhibition [6] 0.215% | RAM network inhibition [7] 4.28%

COc1ccc(C2CCCN2C(=O)Nc2ccc(F)cc2)cc1OC (stereo unspecified)
inactive: growth inhibition [1] -6.66% | growth inhibition [2] -5.24% | viability increase [3] 1.33% | viability [4] 98.8% | viability [5] 88.2% | inhibition [6] 2.6% | RAM network inhibition [7] 3.45%

CCC(C)NC(=O)c1ccc(CS(=O)(=O)c2ccc(OC)cc2)o1 (stereo unspecified)
inactive: growth inhibition [1] 4.79% | growth inhibition [2] -1.07% | viability increase [3] -1.33% | viability [4] 104% | viability [5] 93.2% | inhibition [6] 0.73% | RAM network inhibition [7] -2.32%

Cc1cc(C)n2nc(S(=O)(=O)NCCc3ccccc3)nc2n1
inactive: growth inhibition [1] -6.26% | growth inhibition [2] -8.79% | viability increase [3] -0.6% | viability [4] 111% | viability [5] 100% | inhibition [6] 2.72% | RAM network inhibition [7] 1.3%

CCn1c(O)c(C2=NCCCC2)c2ccccc21
inactive: growth inhibition [1] 0.575% | growth inhibition [2] 11.6% | viability increase [3] -0.12% | viability [4] 95% | viability [5] 102% | inhibition [6] -0.49% | RAM network inhibition [7] 1.14%

CC1CCCCN1Cc1nc2c(c(=O)n(C)c(=O)n2C)n1Cc1cccc2ccccc12 (stereo unspecified)
inactive: growth inhibition [1] -4.17% | growth inhibition [2] -4.83% | viability increase [3] -0.2% | viability [4] 94.2% | viability [5] 89% | inhibition [6] 1.91% | RAM network inhibition [7] 2.8%

CC(=O)Nc1nc2n(n1)C(c1ccccc1)C=C(c1ccccc1)N2 (stereo unspecified)
inactive: growth inhibition [1] -7.58% | growth inhibition [2] 4.18% | viability increase [3] -2.94% | viability [4] 99.9% | viability [5] 106% | inhibition [6] 1.06% | RAM network inhibition [7] 1.19%

CCc1cccc(OCCCCNCCOC)c1
inactive: growth inhibition [1] -2.16% | growth inhibition [2] -11.6% | viability increase [3] -0.86% | viability [4] 89.1% | viability [5] 99.3% | inhibition [6] 2.08% | RAM network inhibition [7] -0.32%

CCOc1cc(C2NC(=O)NC(O)(C(F)(F)F)C2C(=O)c2ccc(Cl)cc2)ccc1O (stereo unspecified)
inactive: growth inhibition [1] -3.6% | growth inhibition [2] -4.53% | viability increase [3] -1.34% | viability [4] 86.7% | viability [5] 94.3% | inhibition [6] 1.62% | RAM network inhibition [7] -0.26%

Cc1ccc(C)c(Nc2ncnc3nc[nH]c23)c1
inactive: growth inhibition [1] -3.29% | growth inhibition [2] 0.02% | viability increase [3] -1.34% | viability [4] 103% | viability [5] 103% | inhibition [6] 1.55% | RAM network inhibition [7] 2.66%

CCOc1ccccc1Nc1ncnc2c1cnn2-c1ccccc1
inactive: growth inhibition [1] -6.82% | growth inhibition [2] -5.11% | viability increase [3] 3.06% | viability [4] 93.6% | viability [5] 91.1% | inhibition [6] 2.2% | RAM network inhibition [7] 5.59%

O=C(C1Cc2ccccc2O1)N1CCCCC1 (stereo unspecified)
inactive: growth inhibition [1] -0.465% | growth inhibition [2] 2.46% | viability increase [3] -1.5% | viability [4] 103% | viability [5] 101% | inhibition [6] 0.17% | RAM network inhibition [7] 4.37%

Cc1cc(Nc2ccc(F)cc2Cl)n2ncnc2n1
inactive: growth inhibition [1] -7.73% | growth inhibition [2] 2.61% | viability increase [3] -2.45% | viability [4] 103% | viability [5] 95.1% | inhibition [6] -0.7% | RAM network inhibition [7] 1.89%

COc1cccc(-c2nnc(NC(=O)C3CCCCC3)o2)c1
inactive: growth inhibition [1] -14% | growth inhibition [2] -2.06% | viability increase [3] -3.8% | viability [4] 83.5% | viability [5] 85.7% | inhibition [6] 1.85% | RAM network inhibition [7] 1.88%

CN1CCN(S(=O)(=O)c2ccc(-c3ccc(S(=O)(=O)N4CCN(C)CC4)cc3)cc2)CC1
inactive: growth inhibition [1] -23.4% | growth inhibition [2] -19.1% | viability increase [3] 0.84% | viability [4] 96.5% | viability [5] 96.2% | inhibition [6] 0.68% | RAM network inhibition [7] 0.57%

COc1ccc(-c2cn3c(C)c(C(=O)N4CCc5ccccc5C4)sc3n2)cc1
inactive: growth inhibition [1] 0.41% | growth inhibition [2] 6.71% | viability increase [3] -7.22% | viability [4] 87.6% | viability [5] 84.5% | inhibition [6] 3.01% | RAM network inhibition [7] 4.47%

Cc1ccc(NC(=O)CSC2=C(C#N)C(c3ccc4c(c3)OCO4)C3=C(CCCC3=O)N2)c(C)c1 (stereo unspecified)
inactive: growth inhibition [1] 21.3% | viability increase [3] -5.27% | viability [4] 73.7% | viability [5] 72.7% | inhibition [6] 1.4% | RAM network inhibition [7] 5.06%
active: growth inhibition [2] 59.1%

NS(=O)(=O)c1ccc(CCNC(=O)NC2(C(F)(F)F)Oc3ccccc3O2)cc1
inactive: growth inhibition [1] -2.1% | growth inhibition [2] -6.81% | viability increase [3] -6.42% | viability [4] 63.4% | viability [5] 80.3% | inhibition [6] 0.12% | RAM network inhibition [7] 3.68%

CCOC(=O)c1cnc2ccc(Br)cc2c1NCC(C)O (stereo unspecified)
inactive: growth inhibition [1] -11.9% | growth inhibition [2] -9.36% | viability increase [3] -4.28% | viability [4] 91.4% | viability [5] 89.2% | inhibition [6] 1.19% | RAM network inhibition [7] 2.79%

CC1CN(C(c2cccs2)c2sc3ncnn3c2O)CC(C)O1 (stereo unspecified)
inactive: growth inhibition [1] -15% | growth inhibition [2] -4.9% | viability increase [3] 0.14% | viability [4] 101% | viability [5] 97.8% | inhibition [6] 2.26% | RAM network inhibition [7] 4.47%

Cn1c(Cn2c(=O)sc3ccccc32)nnc1SCC(=O)Nc1ccccc1F
inactive: growth inhibition [1] -5.34% | growth inhibition [2] -10% | viability increase [3] -1.11% | viability [4] 104% | viability [5] 99.4% | inhibition [6] 1.62% | RAM network inhibition [7] 9.24%

CCOc1ccc(CC(=O)NCc2cn3c(C)csc3n2)cc1
inactive: growth inhibition [1] -5.88% | growth inhibition [2] 12.6% | viability increase [3] -0.15% | viability [4] 97.4% | viability [5] 102% | inhibition [6] 1.14% | RAM network inhibition [7] 6.38%

CCCCC(CC)CNC(=O)CCS(=O)(=O)c1cccc2nonc12 (stereo unspecified)
inactive: growth inhibition [1] 1.79% | growth inhibition [2] -0.105% | viability increase [3] -0.88% | viability [4] 92.2% | viability [5] 91.4% | inhibition [6] 2.17% | RAM network inhibition [7] 3.63%

Cc1ccc2oc3c(c(=O)c2c1)C(c1cccc(Cl)c1)N(CCCN1CCOCC1)C3=O (stereo unspecified)
inactive: growth inhibition [1] -0.165% | growth inhibition [2] 2.74% | viability increase [3] -3.81% | viability [4] 76.8% | viability [5] 79% | inhibition [6] 0.735% | RAM network inhibition [7] 2.4%

CCSC1=N/C(=C\c2ccc(C(=O)O)cc2)C(=O)S1
inactive: growth inhibition [1] -3.9% | growth inhibition [2] -3.52% | viability increase [3] -2.03% | viability [4] 95.4% | viability [5] 100% | inhibition [6] 1.83% | RAM network inhibition [7] 8.27%

COc1ccc(C2c3sc(=O)[nH]c3SC3C(=O)N(c4ccccc4)C(=O)C32)cc1 (stereo unspecified)
inactive: growth inhibition [1] -6.11% | growth inhibition [2] 12.6% | viability increase [3] 0.68% | viability [4] 99.9% | viability [5] 99.3% | inhibition [6] 2.98% | RAM network inhibition [7] 5.53%

Cc1cccc(NC(=O)NCCN2C(=O)C3C4C=CC(C4)C3C2=O)c1 (stereo unspecified)
inactive: growth inhibition [1] -11.4% | growth inhibition [2] 8.84% | viability increase [3] -1.25% | viability [4] 104% | viability [5] 96.4% | inhibition [6] 1.83% | RAM network inhibition [7] 0.37%

O=C(Cn1nc(Cc2cccnc2)c2ccccc2c1=O)N1CCN(C(=O)c2ccco2)CC1
inactive: growth inhibition [1] 4.07% | growth inhibition [2] 0.805% | viability increase [3] -0.74% | viability [4] 104% | viability [5] 104% | inhibition [6] 0.64% | RAM network inhibition [7] 2.7%

CCOC(=O)COC(=O)c1ccc(O)cc1
inactive: growth inhibition [1] -4.13% | growth inhibition [2] -13.5% | viability increase [3] -0.28% | viability [4] 93% | viability [5] 97.8% | inhibition [6] 1.47% | RAM network inhibition [7] 0.37%
